Assay results taken from PMC11843914 (RSC Advances, 2025).

Columns and labels:
Type in all cases: cell-based
HCT-116 (colon cancer) = assay: MTT cell viability assay, HCT-116; settings: Homo sapiens; for IC50: HCT-116, 48 h, read-out: IC50 values, HCT-116; for cytotoxicity at 100 µM: HCT-116, read-out: Cytotoxicity %, HCT-116
Outline: (§1)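 MTT viability assay on human cell lines: MCF-7, HCT-116, PC3 and normal BJ-1. Test compounds were first screened at 100 μM. IC50 values came from a concentration series of 100 μM down to 12.5 μM.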

MCF-7 (breast cancer) = assay: MTT cell viability assay, MCF-7; settings: Homo sapiens; for IC50: MCF7, 48 h, read-out: IC50 values, MCF-7; for cytotoxicity at 100 µM: MCF7, read-out: Cytotoxicity %, MCF-7
Outline: as §1

PC3 (prostate cancer) = assay: MTT cell viability assay, PC3; settings: Homo sapiens; for IC50: 48 h, read-out: IC50 values, PC3; for cytotoxicity at 100 µM: read-out: Cytotoxicity %, PC3
Outline: as §1

SMILES	IC50 (HCT-116 (colon cancer)) [µM]	IC50 (MCF-7 (breast cancer)) [µM]	IC50 (PC3 (prostate cancer)) [µM]	cytotoxicity at 100 µM (MCF-7 (breast cancer)) [%]	cytotoxicity at 100 µM (HCT-116 (colon cancer)) [%]	cytotoxicity at 100 µM (PC3 (prostate cancer)) [%]
O=c1[nH]cc(F)c(=O)[nH]1 [5-FU, 5-fluorouracil, reference compound]	29.2 ± 1.7	78.4 ± 4.2	> 200	–	–	–
O=C(NN=Cc1ccc(O)cc1)c1nc2ccccc2s1 [6a, N′-(4-Hydroxybenzylidene)benzo[d]thiazole-2-carbohydrazide]	102 ± 2.1	–	–	–	–	–
COc1ccc(C=NNC(=O)c2nc3ccccc3s2)cc1O [6c, N'-(3-Hydroxy-4-methoxybenzylidene)benzo[d]thiazole-2-carbohydrazide]	–	80.9 ± 3.7	–	58.1	–	–
CS(=O)(=O)Oc1ccc(C=NNC(=O)c2nc3ccccc3s2)cc1 [6d, 4-((2-(Benzo[d]thiazole-2-carbonyl)hydrazono)methyl)phenyl methanesulfonate]	–	–	–	62.5	66.7	66.5
COc1cc(C=NNC(=O)c2nc3ccccc3s2)ccc1OS(C)(=O)=O [6e, 4-((2-(Benzo[d]thiazole-2-carbonyl)hydrazono)methyl)-2-methoxyphenyl methanesulfonate]	81.4 ± 1.9	–	90.6 ± 2.7	–	61.1	60.8
COc1ccc(C=NNC(=O)c2nc3ccccc3s2)cc1OS(C)(=O)=O [6f, 5-((2-(Benzo[d]thiazole-2-carbonyl)hydrazono)methyl)-2-methoxyphenyl methanesulfonate]	–	–	–	–	62.8	–
CCS(=O)(=O)Oc1ccc(C=NNC(=O)c2nc3ccccc3s2)cc1 [6g, 4-((2-(Benzo[d]thiazole-2-carbonyl)hydrazono)methyl)phenyl ethanesulfonate]	–	–	–	62.3	68.6	74.8
CCS(=O)(=O)Oc1ccc(C=NNC(=O)c2nc3ccccc3s2)cc1OC [6h, 4-((2-(Benzo[d]thiazole-2-carbonyl)hydrazono)methyl)-2-methoxyphenyl ethanesulfonate]	–	–	–	–	55.2	63.4
CCCS(=O)(=O)Oc1ccc(C=NNC(=O)c2nc3ccccc3s2)cc1 [6j, 4-((2-(Benzo[d]thiazole-2-carbonyl)hydrazono)methyl)phenyl propane-1-sulfonate]	–	–	–	–	68.5	62.3
CCCS(=O)(=O)Oc1ccc(C=NNC(=O)c2nc3ccccc3s2)cc1OC [6k, 4-((2-(Benzo[d]thiazole-2-carbonyl)hydrazono)methyl)-2-methoxyphenyl propane-1-sulfonate]	–	–	–	59.6	77.2	64.6
